Experimental findings from ChEMBL document CHEMBL3244312, “Cannabinoids. 1. 1-Amino- and 1-mercapto-7,8,9,10-tetrahydro-6H-dibenzo [b,d]pyrans” (1977) are described below.

Assay [1] has as its system Rattus norvegicus. Briefly: CNS activity in septal-lesioned rat assessed as decrease in hyperreactivity behaviour at 10 mg/kg, po. The assay is classed as functional, organism-based. The arrangement: dose 10 mg/kg. The essentials:
(§1)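 Septal-lesioned rats rated hyperreactive at score ≥11 used as their own controls; oral dosing. Reactivity rated at 30, 60, 120, 240, 300 min post-dose. P value = postdrug rating sum / predrug sum per period. E value = mean of ten 30-min periods over 300 min, interpolated, / predrug sum. Student's t test, p<0.01.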

For assay [2], the system named is Rattus norvegicus. Put plainly: CNS activity in po dosed rat assessed as protection against muricide. As to conditions: for minimal effective dose: Rattus norvegicus, po, read-out: MED. It is filed as functional. Summed up:
(§2)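 Rats with innate mouse-killing behaviour, control kill time under 5 s; three rats per dose, oral dosing, vehicle controls at equal injection volume. Muricide scored 15–360 min post-dose (0 = 0–59 s, 1 = 60–120 s, 2 = >120 s). Scores converted to percent protection versus vehicle; Student's t test for significance.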

Assay [3] deals with Mus musculus. Put plainly: CNS activity in mouse assessed as alteration of exploratory behaviour at 20 mg/kg, po. The assay is classed as functional, organism-based. Set-up: dose 20 mg/kg. Summed up: (§3)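 Mice in groups of five, dosed orally, placed in doughnut-shaped activity cages (six infrared photocells) 90 min post-dose. Beam breaks counted cumulatively at 30, 60, 90 and 120 min in cage ([…]) plus 120-min total. Counts compared with vehicle-injected controls. Compounds dissolved in acetone.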

For assay [4], the system named is Mus musculus. Put plainly: CNS activity in po dosed mouse assessed as alteration of exploratory behaviour. The assay is classed as functional. As to conditions: for minimal effective dose: Mus musculus, po, read-out: MED. The essentials:
as §3

In assay [5] the test system is Rattus norvegicus. Put plainly: CNS activity in po dosed septal-lesioned rat assessed as decrease in hyperreactivity behaviour. It is filed as functional. The settings on record: for minimal effective dose: Rattus norvegicus, po, read-out: MED. The essentials:
as §1

Assay [6] deals with Rattus norvegicus. Put plainly: CNS activity in rat assessed as protection against muricide at 10 mg/kg, po. It is filed as functional, organism-based. The arrangement: dose 10 mg/kg. The essentials:
as §2

Active and inactive are the calls of the source. No cut-off for these calls is given here.

Regarding `CCCCCc1cc(O)c2c(c1)OC(C)(C)C1=C2CC(C)CC1` (racemic), the outcome in assay [1] and in assay [3] was inactive. Also, in assay [2], the minimal effective dose was 10 mg/kg.
Regarding `CCCCCC(C)C(C)c1cc(O)c2c(c1)OC(C)(C)C1=C2CC(C)CC1` (racemic), the minimal effective dose in assay [2] was 2.5 mg/kg; in assay [4] it was 0.62 mg/kg; in assay [5], 5 mg/kg.
Turning to `CCCCCCC(C)(C)c1cc(O)c2c(c1)OC(C)(C)C1=C2CC(C)CC1` (racemic), the MED in assay [2] worked out at 0.62 mg/kg. In addition, the minimal effective dose was found to be 0.62 mg/kg in assay [4] and 1.25 mg/kg in assay [5].
In the case of `CCCCCC(C)C(C)c1cc(N)c2c(c1)OC(C)(C)C1=C2CC(C)CC1` (racemic), the results for the minimal effective dose in assay [2], in assay [4] and in assay [5] were 5 mg/kg, 2.5 mg/kg and 10 mg/kg, respectively.
For `CCCCCCC(C)(C)c1cc(N)c2c(c1)OC(C)(C)C1=C2CC(C)CC1` (racemic) [listing 1 of 2 here], the minimal effective dose in assay [2] was found to be 10 mg/kg; in assay [4], 5 mg/kg.
With `CCCCCC(C)C(C)c1cc(NC(C)=O)c2c(c1)OC(C)(C)C1=C2CC(C)CC1` (racemic), the result in assay [1] and in assay [3] was inactive. Moreover, the minimal effective dose in assay [2] was found to be 10 mg/kg.
In the case of `CCCCCC(C)C(C)c1cc(NC)c2c(c1)OC(C)(C)C1=C2CC(C)CC1` (racemic), the result in assay [1] and in assay [6] was inactive. For the same compound, in assay [4], the minimal effective dose is 20 mg/kg.
In the case of `CCCCCC(C)C(C)c1cc2c(c(N(C)C)c1)C1=C(CCC(C)C1)C(C)(C)O2` (racemic), the result in assay [1] and in assay [6] was inactive. Besides, the minimal effective dose in assay [4] was found to be 20 mg/kg.
For `CCCCCCC(C)(C)c1cc(NS(C)(=O)=O)c2c(c1)OC(C)(C)C1=C2CC(C)CC1` (racemic), the result in assay [1] and in assay [6] was inactive. Moreover, the minimal effective dose in assay [4] was 20 mg/kg.
`CCCCCC(C)C(C)c1cc(S)c2c(c1)OC(C)(C)C1=C2CC(C)CC1` (racemic): the result in assay [1], in assay [6] and in assay [3] was inactive.
Consider `CCCCCCC(C)(C)c1cc(N)c2c(c1)OC(C)(C)C1=C2CC(C)CC1` (racemic) [listing 2 of 2 here], for which the outcome in assay [1] was inactive.
As for `CCCCCc1cc(N)c2c(c1)OC(C)(C)C1=C2CC(C)CC1` (racemic), the result in assay [1], in assay [6] and in assay [3] was inactive.
On to `CCCCCc1cc(NC(C)=O)c2c(c1)OC(C)(C)C1=C2CC(C)CC1` (racemic), for which the outcome in assay [1], in assay [6] and in assay [3] was inactive.
Turning to `CCCCCc1cc(S)c2c(c1)OC(C)(C)C1=C2CC(C)CC1` (racemic), the result in assay [1], in assay [6] and in assay [3] was inactive.
`CCCCCc1cc2c(c(N(C)C)c1)C1=C(CCC(C)C1)C(C)(C)O2` (racemic): the outcome in assay [1], in assay [6] and in assay [3] was inactive.
Regarding `CCCCCCC(C)(C)c1cc(O)c2c(c1)OC(C)(C)C1=C2CC(C)CC1` (stereo in doubt; d-4c), the results for the MED in assay [2], in assay [4] and in assay [5] were 5 mg/kg, 0.31 mg/kg and 2.5 mg/kg, respectively.
With `CCCCCCC(C)(C)c1cc(N)c2c(c1)OC(C)(C)C1=C2CC(C)CC1` (stereo in doubt; d-10c) [listing 1 of 2 here], in assay [4], the MED came out at 10 mg/kg.
Turning to `CCCCCCC(C)(C)c1cc(N)c2c(c1)OC(C)(C)C1=C2CC(C)CC1` (stereo in doubt; d-10c) [listing 2 of 2 here], the outcome in assay [1] and in assay [6] was inactive.
Take `CCCCCCC(C)(C)c1cc(O)c2c(c1)OC(C)(C)C1=C2CC(C)CC1` (stereo in doubt; l-4c): in assay [2], the MED is 1.25 mg/kg.
On to `CCCCCCC(C)(C)c1cc(N)c2c(c1)OC(C)(C)C1=C2CC(C)CC1` (stereo in doubt; l-10c) [listing 1 of 2 here], for which the MED in assay [2] worked out at 10 mg/kg; in assay [4], 5 mg/kg.
As to `CCCCCCC(C)(C)c1cc(N)c2c(c1)OC(C)(C)C1=C2CC(C)CC1` (stereo in doubt; l-10c) [listing 2 of 2 here], the result in assay [1] was inactive.
